Measurements from the EternaBench riboswitch data.

Test system: MS2 coat protein
Assay: apparent Kd, MS2 coat protein; higher = weaker binding; RNA-MaP array; FMN 200 µM where present
Procedure, shortened: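 Designs were transcribed by stalled E. coli RNA polymerase on Illumina sequencing-chip clusters. They were titrated with SNAP-549-labelled MS2 coat protein from 0.7 or 1.5 nM, doubling to 3 µM, in 100 mM Tris-HCl pH 7.5, 80 mM KCl, 4 mM MgCl2, BSA, DTT, yeast tRNA and Tween-20, without and then with constant ligand. The apparent Kd is the median of filtered per-cluster fits after normalisation of green signal to red-channel RNA signal and control-cluster median Fmax.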

[1] = designed as: OFF switch for flavin mononucleotide, no ligand
[2] = ligand present: flavin mononucleotide, designed as: OFF switch for flavin mononucleotide
[3] = designed as: ON switch for flavin mononucleotide, no ligand
[4] = ligand present: flavin mononucleotide, designed as: ON switch for flavin mononucleotide

Sequence	apparent Kd [1]	apparent Kd [2]	apparent Kd [3]	apparent Kd [4]
AUAAAAGUAGGAUAUUGACUGAUCGACAUGAGGAUCACCCAUGUGGUGCUGUGCGGUAUUCAAGAAGGGCUAAAAU	21.8 nM	32.2 nM	–	–
AUAAAUCAUGUAGGAUAUGCGUGGCGAAGCUAUGCAGAAGGACAUGAGGAUCACCCAUGUCGUUCCGUCUGCGUACAGACGGAA	33.8 nM	306 nM	–	–
AUAAGCUCGUCAGGAUAUACGUCACUGUUUCGGCAGUGAGGUAUGAUCACAUGAGGAUCACCCAUGUAGAAGGGACGAGCUUAU	5.24 nM	8.29 nM	–	–
AUAAGCUCGUCAGGAUAUGCAACACUGUGUAAGCAGUGUGGUAUGAUCACAUGAGGAUCACCCAUGUAGAAGGGACGAGCUUAU	6.53 nM	26.9 nM	–	–
AUAAUGUGAGGAUAUAUGUAUCACGGUGAUACACCGUGAUGAUAGAAGGUACAUGAGGAUCACCCAUGUAGGGC	36.6 nM	72.7 nM	–	–
AUAAUUUUAUAUAUCAUUUUAAUCAGAAGGCAUAACAUGAGGAUCACCCAUGUAUAUUAUAGUUAUGAGGAUAUGAUUUGGUUA	11.6 nM	10.9 nM	–	–
AUAAUUUUAUAUUUCUUUUUAUUCAGAAGGCAUAACAUGAGGAUCACCCAUGUAAAUUAAUGUUAUGAGGAUAUGAUUUGGUUA	24.2 nM	105 nM	–	–
AUACAUGAGGAUCACCCAUGUAAUUAAUUAACUUGUAAGAUCAAGGAUAUCAGCUCGAUUAGAGCUGAGAAGGUGAUCACAUGU	–	–	260 nM	253 nM
AUACAUGAGGAUCACCCAUGUUACAUGGCCUUGAUAGAUUGUAGAAGGAUGUUAUUAUUUUUUUCAUAGGAUAUACUAUUUAGU	120 nM	105 nM	–	–
AUACAUGAGGAUCACCCAUGUUACAUGGGCUAGUUUUAACGUAGAAGGAUGUUAUUAUUAUUAGCAUAGGAUAUACAAUUUGAA	274 nM	248 nM	–	–
AUACAUGAGGAUCACCCAUGUUACUGGGUCUUAAUAGAACGUAGAAGGAUGAUUUUAUAAAUAACAUAGGAUAUACAAUAUUGU	181 nM	105 nM	–	–
AUACCUUAUGAGAAGGCGGUCAUGAAACAUGAUCGAGGAUAUCAUGUAAACAUGAGGAUCACCCAUGUAUGGGUAUUAUGGUAA	–	–	44.8 nM	10.2 nM
AUACUAAAUGAAGGAUAUCUAAGCAUAAACCUGAGAGAAGGUCAUUUUUACAUGAGGAUCACCCAUGUUGUGAUUAAUGGGUAA	201 nM	366 nM	–	–
AUACUAAAUGAAGGAUAUCUAAGCAUACACCUGAGAGAAGGUCAUUUUUACAUGAGGAUCACCCAUGUUGUGGUUAAUGGGUUA	290 nM	374 nM	–	–
AUACUCAAUGAAGGAUAUCUCAGCAUAAACCUGAGAGAAGGUCAUUGUUACAUGAGGAUCACCCAUGUUGUAGUUAAUGGGUAA	504 nM	573 nM	–	–
AUACUCAUGUAAGGAUAUGCAGCCGUCUCGGCUGCAGAAGGUACUAUAAUACAUGAGGAUCACCCAUGUCUCUCGCAUUGCGAG	–	–	562 nM	93.7 nM
AUACUUAAUGAAGGAUAUCUCAGCAUAAACCUGAGAGAAGGUCAUUGUUACAUGAGGAUCACCCAUGUUGUAGUUAAUGGGUAA	421 nM	413 nM	–	–
AUAGAAAGAUUAAUAUGAUUACAUGAGGAUCACCCAUGUAUAUAGGAUAUCGACGUCAAUGACGUCGAGAAGGAUAUACAUAAU	27.6 nM	90.4 nM	–	–
AUAGGCCUAGGAUAUACAUGAGGAUCACCCAUGUUAAUAAUUCGAUCAUGAUAAACGUGUAGAAGGAGGAAUAA	32.9 nM	36.9 nM	–	–
AUAUAGAUGGUCAGGAUAUGCUAGUGGUAACAGUAGCAGAAGGGACAUGAGGAUCACCCAUGUGGGUCCUGCUC	22.3 nM	64 nM	–	–
AUAUAUACCCAGAAGGUGCCAGCGAGAGCUGCACAUGAGGAUCACCCAUGUUGUCGGUGACGACGCAAGGAUAUGGGUAUAUAU	–	–	25.2 nM	7.86 nM
AUAUCUAUGUAAGGAUAUAGAUGAUAUACGCCUCCGACAUGAGGAUCACCCAUGUUAUAUUUUGUCUAGAAGGUACAUUGUCGG	–	–	168 nM	170 nM
AUAUCUCCCUAGAAGGUGUAACGACAAUUGCAUCACGUAGUUGGCGUAGCAAGGAUAUGGGACAUGAGGAUCACCCAUGUGGAU	–	–	15.9 nM	8.88 nM
AUAUGAAAGAUAGGAUAUACUGAGGUUGAAUGGGUAGAAGGAUCGAUAGGGAAGAAUACAUGAGGAUCACCCAUGUUGUGGAUU	–	–	81.7 nM	51.9 nM
AUAUGAAAGAUAGGAUAUACUGAGGUUGAAUGGGUAGAAGGAUCGAUAGUGGAGAAUACAUGAGGAUCACCCAUGUUGUGGAUU	–	–	828 nM	353 nM
AUAUUACGAGGAUAUCGUUUUUAUCACAUGAGGAUCACCCAUGUAAUUUAUGUUUCGUUUCGAGAAGGCGUAAGUU	19.8 nM	22 nM	–	–
AUAUUCUAGAUAGGAUAUACUGAGGUUGAAUGGGUAGAAGGAUCGUGAGAGUGGACUACAUGAGGAUCACCCAUGUUGUUUAUU	–	–	61.6 nM	59 nM
AUCAGCUCGUCAGGAUAUACGUCACUGCAUCAGCAGUGUGGUAAGAUCACAUGAGGAUCACCCAUGUAGAAGGGACGAGCUGAU	22.9 nM	139 nM	–	–

Sequence	apparent Kd [1]	apparent Kd [2]	apparent Kd [3]	apparent Kd [4]
AUCAGCUCGUCAGGAUAUACGUCACUGCGCCAGCAGUGUGGUAAGAUCACAUGAGGAUCACCCAUGUAGAAGGGACGAGCUGAU	15 nM	242 nM	–	–
AUCAGCUCGUCAGGAUAUACGUCACUGCGGCAGCAGUGUGGUAAGAUCACAUGAGGAUCACCCAUGUAGAAGGGACGAGCUGAU	13.1 nM	260 nM	–	–
AUCAGCUCGUCAGGAUAUACGUCACUGCGUCAGCAGUGUGGUAAGAUCACAUGAGGAUCACCCAUGUAGAAGGGAAGAGCUGAU	15.1 nM	232 nM	–	–
AUCAGCUCGUCAGGAUAUACGUCACUGCGUCAGCAGUGUGGUAAGAUCACAUGAGGAUCACCCAUGUAGAAGGGACGAGCUGCU	14 nM	264 nM	–	–
AUCAGCUCGUCAGGAUAUACGUCACUGCGUCAGCAGUGUGGUAAGAUCACAUGAGGAUCACCCAUGUAGAAGGGAUGAGCUGAU	13.3 nM	288 nM	–	–
AUCAGCUCGUCAGGAUAUACGUCACUGCGUCAGCAGUGUGGUAGGAUCACAUGAGGAUCACCCAUGUAGAAGGGACGAGCUGAU	23.8 nM	297 nM	–	–
AUCAGCUCGUCAGGAUAUACGUCACUGCGUCAGCAGUUUGGUAAGAUCACAUGAGGAUCACCCAUGUAGAAGGGACGAGCUGAU	15.2 nM	249 nM	–	–
AUCAGCUCGUCAGGAUAUACGUCACUGCGUCGGCAGUGUGGUAAGAUCACAUGAGGAUCACCCAUGUAGAAGGGACGAGCUGAU	14.4 nM	280 nM	–	–
AUCAGCUCGUCAGGAUAUACGUCACUGCUUCGGCAGUGUAAUAAAAUAACAUGAGGAUCACCCAUGUAGAAGGGACGAGCUGAU	5.93 nM	6.13 nM	–	–
AUCAGCUCGUGAGGAUAUACAUCACUGCUUCGGCAGUGUGGUAAGGUCACAUGAGGAUCACCCAUGUAGAAGGCACGAGCUGAU	13.1 nM	279 nM	–	–
AUCAGCUCGUGAGGAUAUACGUCACUGCGUCAGCAGUGUGGUAAGAUCACAUGAGGAUCACCCAUGUAGAAGGCACGAGCUGAU	66.2 nM	837 nM	–	–
AUCAGGCAAGGAUAUGAUAUAGGACACAUGAGGAUCACCCAUGUCCACCGAACGAUCGUUUCAGAAGGUGCACAGU	72.8 nM	41 nM	–	–
AUCAUCUUGUCAGGAUAUGCGUGUCAACGAAAGUAGACAAUCUUAAUAACAUGAGGAUCACCCAUGUAGAAGGGACGAGAUGAU	19.8 nM	21 nM	–	–
AUCCGGAAUGUUAGGAUAUCUUGGCGCCUGUGCUUGGAGAAGGGACAUGAGGAUCACCCAUGUCCUCUCGGAAA	13.1 nM	14.9 nM	–	–
AUCCUGCGAGGAUAUACAUAAUUUUUUUCAUUUUGACUCGAACAUGAGGAUCACCCAUGUAGAAGGUGCUACAC	36.7 nM	32.5 nM	–	–
AUCCUGCGAGGAUAUACAUAGUGACGUCUGUUUGGUCUCAAACAUGAGGAUCACCCAUGUAGAAGGUGCGUCAC	66.3 nM	66.5 nM	–	–
AUCCUUAACAAGGAUAUCGGGCGGGAAAUUGUUUGAGAAGGUGUGACAUGAGGAUCACCCAUGUGGCGCGUGGG	317 nM	257 nM	–	–
AUCGUGCAGCUUUGCUGUACGCGUACAUGAGGAUCACCCAUGUAGGAUAUGGUAGGCUUUGCUUACUAGAAGGAUAGUGUGAUC	106 nM	33.2 nM	–	–
AUCGUUGACUGGACGAGAAUAGGGCAGGAUAUACAUGAGGAUCACCCAUGUGAAGCACGAAAGAGGUAGAAGGGCCCACGUCAU	–	20.5 nM	–	–
AUCUUGAGAGGAUAUACAUGAGGAUCACCCAUGUUUCUAACACCAUGCGGUCAUUUGCGUAGAAGGCUCGUCCG	19.9 nM	34.1 nM	–	–
AUGAGGUCAGGAUAUGCAUGGCGGGACUUGCGUCGUGGCGUGCAGAAGGGACAUGAGGAUCACCCAUGUGGAGU	152 nM	218 nM	–	–
AUGAGUAAAGCAGGAUAUCUAUUGUCUCAGUAACAUGAGGAUCACCCAUGUAGAGAAGGGCUAAGUCUUACUCUUCGGAGAUGA	12.3 nM	13.4 nM	–	–
AUGAGUGUAAUGAUUGAGCCACUGCAGGAUAUCACAUGAGGAUCACCCAUGUGUCAGCCUCGGAGUGAGAAGGGCGGUUUCUUA	5.38 nM	10.6 nM	–	–
AUGCAACAUGAGGAUCACCCAUGUGAGGAUAUCGUAUAAUACUGUUGAAAUAUUUAGACGAGAAGGCACACCGU	29.7 nM	47.3 nM	–	–
AUGCUAGUGUGAGGAUAUCAACAUGAGGAUCACCCAUGUUGGAAGUACACGACAUGCGGUACACCUGAGAAGGUACAUUAGCAU	19.6 nM	25.4 nM	–	–
AUGCUAGUGUGAGGAUAUCAACAUGAGGAUCACCCAUGUUGGAAGUACACGACAUGCGGUACAUUUGAGAAGGUACAUUAGCAU	58.2 nM	108 nM	–	–
AUGCUAGUGUGAGGAUAUUAGGCACAUGAGGAUCACCCAUGUAAGAUCAUGACGAUCACGCAUGAUAAGAAGGUACAUUAGCAU	40 nM	47 nM	–	–
